The source of these data is ChEMBL document CHEMBL1132257, “Apstatin analogue inhibitors of aminopeptidase P, a bradykinin-degrading enzyme” (J Med Chem, 1999).

One may read the IC50 as the concentration that gives 50% inhibition. Low values mean greater potency, high ones weaker potency.

A short description of test [1]: Inhibition against Aminopeptidase P from Escherichia coli. A digest of the protocol:
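Recombinant E. coli AP-P, preincubated with 0.73 mM MnCl2 (0.02 mM residual in assay). Hydrolysis of 0.5 mM Arg-Pro-Pro in 0.1 M Hepes pH 8.0 tracked by fluorescence of free arginine. IC50 by linear regression of rate vs log inhibitor concentration over 10 concentrations, triplicate each.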

Test [2] is described as follows: Inhibition against Aminopeptidase P from bovine. The format is single protein. A digest of the protocol: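 Source was bovine lung membrane-bound enzyme purified to homogeneity. Substrate 0.5 mM Arg-Pro-Pro, 0.1 M Hepes pH 8.0, with fluorimetric detection of released arginine. IC50 by linear regression of rate vs log [inhibitor] (linear part), using 10 concentrations near a preliminary estimate, in triplicate.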

In test [3] the target is T1, Xaa-Pro aminopeptidase 1 (Homo sapiens, UniProt Q9NQW7). Nature of the test: Inhibition against Aminopeptidase P from human platelets. The method in brief: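 Enzyme from human platelets: washed in PBS with prostacyclin, freeze-thawed, sonicated; the 43000g 2 h supernatant was used. Substrate 0.5 mM Arg-Pro-Pro, 0.1 M Hepes pH 8.0, fluorimetric arginine read-out. IC50 from triplicate rates at 10 concentrations, by linear regression of rate vs log concentration.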

Test [4] concerns the target T1, Xaa-Pro aminopeptidase 1. Nature of the test: Inhibition against cytosolic Aminopeptidase P from human heart. The method in brief:
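Human heart homogenate in 0.1 M potassium phosphate pH 6.8: the 40000g supernatant, or enzyme partly purified on TNB-thiol agarose with dithiothreitol elution and exchange into Hepes. Assayed with 0.5 mM Arg-Pro-Pro, 0.1 M Hepes pH 8.0; arginine measured by fluorescence. IC50 by linear regression, 10 concentrations in triplicate.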

The target of test [5] is Xaa-Pro aminopeptidase 2 (Homo sapiens, UniProt O43895). Nature of the test: Inhibition against membrane bound human aminopeptidase P. A digest of the protocol:
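Partially purified membrane-bound AP-P from human or cynomolgus lung, released from microsomes by phosphatidylinositol-specific phospholipase C and then centrifuged. Triplicate rates at 10 inhibitor levels; IC50 by linear regression of the linear part of the rate vs log concentration plot.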

Test [6] has as its target T2, Xaa-Pro aminopeptidase 2 (Rattus norvegicus, UniProt Q99MA2).
T2 sequence (Q99MA2 whole entry): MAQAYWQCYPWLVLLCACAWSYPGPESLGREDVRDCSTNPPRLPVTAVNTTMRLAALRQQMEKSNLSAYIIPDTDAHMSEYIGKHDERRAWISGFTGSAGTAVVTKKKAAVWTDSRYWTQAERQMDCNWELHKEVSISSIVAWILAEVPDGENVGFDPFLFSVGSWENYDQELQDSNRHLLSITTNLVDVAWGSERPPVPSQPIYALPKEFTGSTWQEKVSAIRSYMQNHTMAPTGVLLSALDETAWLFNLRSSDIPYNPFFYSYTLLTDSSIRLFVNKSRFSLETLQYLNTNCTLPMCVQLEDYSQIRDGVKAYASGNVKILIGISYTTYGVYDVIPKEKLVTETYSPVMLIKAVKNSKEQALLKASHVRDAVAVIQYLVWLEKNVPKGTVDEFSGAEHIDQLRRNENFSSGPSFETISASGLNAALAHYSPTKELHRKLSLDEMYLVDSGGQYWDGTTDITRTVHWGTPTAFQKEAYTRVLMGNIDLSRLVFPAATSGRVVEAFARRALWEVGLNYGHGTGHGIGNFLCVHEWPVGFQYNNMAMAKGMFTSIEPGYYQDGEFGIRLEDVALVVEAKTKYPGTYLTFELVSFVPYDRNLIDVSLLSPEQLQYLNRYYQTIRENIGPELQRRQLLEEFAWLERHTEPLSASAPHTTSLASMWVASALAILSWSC
In words: Activity against membrane bound rat aminopeptidase P. The method in brief:
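Membrane-bound AP-P purified to homogeneity from rat lung; 0.5 mM Arg-Pro-Pro substrate in 0.1 M Hepes, pH 8.0; free arginine release read by fluorescence. IC50 from 10 inhibitor concentrations around an approximate value, each in triplicate, by linear regression of the linear portion of rate vs log inhibitor concentration.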

Structures are written as SMILES. A value given as a limit tells only on which side of the number the result lay.

T1 sequence (Q9NQW7 whole entry): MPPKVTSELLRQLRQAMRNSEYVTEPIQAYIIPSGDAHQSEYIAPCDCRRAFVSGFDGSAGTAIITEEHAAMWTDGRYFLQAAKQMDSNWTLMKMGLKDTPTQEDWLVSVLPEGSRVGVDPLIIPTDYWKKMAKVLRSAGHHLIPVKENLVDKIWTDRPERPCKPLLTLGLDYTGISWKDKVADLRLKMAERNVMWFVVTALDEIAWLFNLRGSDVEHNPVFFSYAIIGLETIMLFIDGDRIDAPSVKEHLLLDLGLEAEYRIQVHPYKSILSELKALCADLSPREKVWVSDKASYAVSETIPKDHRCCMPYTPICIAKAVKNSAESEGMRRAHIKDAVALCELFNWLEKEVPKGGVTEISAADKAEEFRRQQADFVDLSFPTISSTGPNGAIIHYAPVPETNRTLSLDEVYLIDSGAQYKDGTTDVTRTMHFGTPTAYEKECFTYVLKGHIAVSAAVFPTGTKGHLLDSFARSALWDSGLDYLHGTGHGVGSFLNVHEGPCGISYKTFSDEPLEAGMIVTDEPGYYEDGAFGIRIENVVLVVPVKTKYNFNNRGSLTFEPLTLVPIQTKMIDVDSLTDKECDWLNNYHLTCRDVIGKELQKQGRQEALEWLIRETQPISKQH
Chain of Xaa-Pro aminopeptidase 2 (Homo sapiens, UniProt O43895) (O43895 whole entry): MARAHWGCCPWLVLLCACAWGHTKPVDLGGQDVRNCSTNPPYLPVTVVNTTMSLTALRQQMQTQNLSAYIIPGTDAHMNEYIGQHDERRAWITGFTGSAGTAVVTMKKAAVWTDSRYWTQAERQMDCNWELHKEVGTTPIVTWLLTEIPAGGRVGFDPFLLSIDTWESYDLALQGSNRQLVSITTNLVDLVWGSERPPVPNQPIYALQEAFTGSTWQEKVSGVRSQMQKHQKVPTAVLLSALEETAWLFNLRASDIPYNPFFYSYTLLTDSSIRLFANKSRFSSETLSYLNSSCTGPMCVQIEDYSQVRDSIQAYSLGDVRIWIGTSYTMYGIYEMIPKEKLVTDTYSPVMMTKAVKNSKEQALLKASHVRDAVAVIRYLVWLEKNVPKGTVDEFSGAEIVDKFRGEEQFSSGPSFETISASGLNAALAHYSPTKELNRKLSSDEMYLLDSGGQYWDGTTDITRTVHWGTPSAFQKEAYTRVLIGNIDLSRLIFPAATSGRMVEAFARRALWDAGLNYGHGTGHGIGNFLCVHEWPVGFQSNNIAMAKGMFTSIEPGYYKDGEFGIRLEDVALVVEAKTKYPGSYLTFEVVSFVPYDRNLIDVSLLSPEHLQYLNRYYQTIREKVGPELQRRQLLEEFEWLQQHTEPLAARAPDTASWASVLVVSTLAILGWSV

Turning to `NC(=O)[C@@H]1CCCN1C(=O)[C@@H]1CCCN1C(=O)[C@@H](O)[C@H](N)Cc1ccccc1`, the IC50 in test [1] came to 16 µM; in test [2] it was 1300 µM; in test [3], 250 µM; in test [4], 45 µM.

On to `C[C@H](NC(=O)[C@@H]1CCCN1C(=O)C1CCCC1S)C(N)=O` (stereo in doubt; 12), for which the concentration for half-maximal inhibition (IC50) in test [2] stood at 10 µM; in test [4], 6.3 µM; in test [5], 29 µM; in test [6], 3.4 µM.

In the case of `C[C@H](NC(=O)[C@@H]1CCCN1C(=O)C1CCCCC1C(=O)NO)C(N)=O` (stereo in doubt; 16), the values for the IC50 in test [1], in test [2] and in test [4] were 2000 µM, over 5000 µM and over 5000 µM, respectively.

With `C[C@H](NC(=O)[C@@H]1CCCN1C(=O)[C@@H]1C[C@@H](O)CN1C(=O)[C@@H](O)[C@H](N)Cc1ccccc1)C(N)=O`, the IC50 in test [1] is 160 µM; in test [2], over 2000 µM; in test [3], over 2000 µM; in test [4], over 2000 µM.

As to `C[C@H](NC(=O)[C@@H]1CCCN1C(=O)[C@@H]1CSCN1C(=O)[C@@H](O)[C@H](N)Cc1ccccc1)C(N)=O`, the IC50 in test [1] was found to be 41 µM; in test [2], 34 µM; in test [4], 82 µM.

As to `C[C@H](NC(=O)[C@@H]1CCCN1C(=O)[C@@H]1CCCN1C(=O)[C@@H](O)[C@H](N)Cc1ccccc1)C(N)=O`, the concentration for half-maximal inhibition (IC50) in test [1] is 9 µM; in test [2], 9.4 µM; in test [3] it was 18 µM; in test [4] it was 21 µM.

Regarding `C[C@H](NC(=O)[C@@H]1CCCN1C(=O)C1CCCCC1C(=O)NO)C(N)=O` (stereo in doubt; 15), the IC50 is over 2000 µM in test [1], over 500 µM in test [2] and over 2000 µM in test [4].

On to `C[C@H](NC(=O)[C@@H]1CCCN1C(=O)C1CCCCC1C(=O)NO)C(N)=O` (stereo in doubt; 14), for which the values for the 50% inhibitory concentration (IC50) in test [1], in test [2] and in test [4] were 130 µM, 50 µM and over 3000 µM, respectively.

Regarding `C[C@H](NC(=O)[C@@H]1CCCN1C(=O)C1CCCC1S)C(N)=O` (stereo in doubt; 13), the IC50 in test [1] was over 3000 µM; in test [2], 300 µM; in test [4], 53 µM; in test [5], 390 µM; in test [6] it was 150 µM.
